Screening results: PubChem, several laboratories
RORa activator: RORA (human) activation; P35398; CHO-K1 Gal4-RORA LBD luciferase reporter, luminescence; percent increase over mock-subtracted basal signal; activation, % at 10 µM; 65,000 compounds, 1.5% hits;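 active = activation above the mean of all tested compounds plus 3 SD, cut at about 49% in these data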
M1 agonist: activates the M1 muscarinic receptor; AID 626; 64,000 compounds, 3% hits; B-score at 10 µM; CHO-M1 cells, Fluo-4 calcium fluorescence, agonist mode; active compounds read high;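 active = fluorescence rise, raw or as B-score row- and column-corrected plate score, outside the 99.7% band of its plate's samples, either direction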
SF-1 act: activates the human nuclear receptor SF-1 | 65,000 compounds, 1.9% hits | activation, % at 10 µM | CHO-K1 Gal4-SF-1 LBD luciferase reporter; % increase over DMSO SF-1-specific signal;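 active = activation above the mean activation of all tested compounds plus 3 SD, cut at about 50% in these data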
Target sequence (Q13285 whole entry, looked up, the tested form may be a part): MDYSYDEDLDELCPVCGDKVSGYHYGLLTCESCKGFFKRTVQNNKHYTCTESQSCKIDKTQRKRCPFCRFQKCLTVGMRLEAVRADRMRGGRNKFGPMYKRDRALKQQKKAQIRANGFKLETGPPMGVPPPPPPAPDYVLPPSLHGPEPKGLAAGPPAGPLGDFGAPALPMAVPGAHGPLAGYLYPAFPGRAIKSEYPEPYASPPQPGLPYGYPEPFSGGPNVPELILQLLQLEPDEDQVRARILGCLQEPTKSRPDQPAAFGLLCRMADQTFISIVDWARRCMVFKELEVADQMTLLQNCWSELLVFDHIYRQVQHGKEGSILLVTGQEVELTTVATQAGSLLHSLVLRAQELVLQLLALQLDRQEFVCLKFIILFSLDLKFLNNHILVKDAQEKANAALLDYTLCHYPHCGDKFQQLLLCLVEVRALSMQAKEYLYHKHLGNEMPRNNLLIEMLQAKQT
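Test system: CHO-K1 cells with Gal4–hSF-1 LBD chimera plus Gal4-driven luciferase; Input: 4,000 cells/well; Compound: 10 µM only; Times: 20 h compound treatment, 37 °C; Measured by: steady-glow luciferase luminescence, read after 15 min reagent incubation; Measure: percent activation versus DMSO; Control set: DMSO and mock-transfected background; Replicates: one test per compound.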
D1 mod: allosterically modulates the human D1 dopamine receptor; P21728; HEK293 D1, CRE-luciferase, dopamine EC30 potentiation; actives deviate in either direction; B-score at 10 µM; 58,000 compounds, 5.9% hits;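 active = luminescence count or its row- and column-corrected plate score outside the 99.7% band of the plate's sample wells, on either side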
Htt clearance: mutant huntingtin protein clearance. HeLa Exon1htt(103Q)mCFP, aggregate imaging; zero = plate's median compound well. inhibition, % at 1.5 µM. 47,000 compounds, 0.42% hits. AID 853;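 active = inhibition of aggregate fluorescence above about 70%, also judged a hit by eye on the cell image, limit read from the data, passing the limit was not always enough; inconclusive = no rule stated for this call; inactive = not judged a hit on image review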;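 also: cells exposed to compound for three days before fixation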
M1 antagonist: blocks the rat M1 muscarinic receptor response to acetylcholine. AID 628. CHO-M1 cells, Fluo-4 calcium, ACh EC80 antagonist mode; active compounds read low. P08482. B-score at 10 µM. 64,000 compounds, 3.4% hits;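 active = calcium fluorescence response, raw or row-and-column corrected B-score, differing from the plate sample mean either way at a set confidence level, mostly lower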
M1 agonist conf: confirmation of rat M1 muscarinic receptor agonists | shares compounds with M1 agonist | CHO-M1 cells, Fluo-4 calcium fluorescence, agonist mode; actives lie on both sides | fluorescence change (max-min) at 10 µM | 1,700 compounds, 19% hits | AID 1488;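 active = fluorescence change differs from the solvent-only DMSO control mean at a set confidence level in both duplicate runs; inconclusive = differs from solvent-only control mean in just one of two runs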;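 also: an EC20 dose of acetylcholine follows compound addition during the same imaging run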
M4 agonist ctr: activates rat M4 receptor in counter-screen for M1 agonists; shares compounds with M1 agonist; CHO M4/Gqi5 cells, Fluo-4 calcium fluorescence, agonist mode; actives lie on both sides; fluorescence change (max-min) at 10 µM; 1,700 compounds, 9% hits;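 active = fluorescence change differing from the plate's solvent-only control wells at 99.7% confidence in both duplicates, whether higher or lower; inconclusive = differs from solvent controls in only one of two duplicates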
Hits are given with their value; . = inactive; ? = inconclusive; / = no result given. A selection: hits, their analogues and other compounds. The true share with any hit is near 11%.

SMILES	RORa activator	M1 agonist	SF-1 act	D1 mod	Htt clearance	M1 antagonist	M1 agonist conf	M4 agonist ctr
Cc1nnc(C)n1/N=C/c1cc(Br)cc(Br)c1O	.	27	.	/	/	.	143	?
c1ccc(N2CCN(c3nnc(Cc4cccnc4)c4ccccc34)CC2)nc1	.	3.6	.	/	.	.	.	?
CC(C)OCCCNc1ncnc2c1[nH]c1ccccc12	.	3.2	.	.	.	-4.3	.	?
Cc1nnc(C)n1/N=C/c1cc(Br)ccc1O	.	8.2	.	.	.	.	.	.
Cc1nc2ccccc2c2oc(C(=O)NCc3ccc4c(c3)OCO4)cc12	.	2.6	.	.	/	-2	.	.
Cc1ccc(S(=O)(=O)CC(C)N2CCN(C3CCCCC3)CC2)cc1 (stereo unspecified)	/	/	/	/	.	/	/	/
Cc1cc2cc(CCNC(=O)c3ccc(Br)o3)c(=O)[nH]c2cc1C	.	3.67	.	.	/	.	.	.
O=C(O)CCCC(=O)Nc1ccc(Br)cc1C(=O)O	.	.	.	.	/	.	/	/
Cc1cc(C)nc(NCCCc2ccccc2)n1	.	/	.	/	.	/	/	/
Cn1c(=O)[nH]c(=O)c2c1nc(N(CCO)Cc1ccccc1)n2CCCc1ccccc1	/	.	/	/	.	.	/	/
O=C(Cc1ccc(Br)cc1)N1CCN(c2ccc(F)cc2)CC1	/	/	/	/	.	/	/	/
Cn1nc(-c2ccc(Cl)cc2)c2cc(C(=O)N3CCC(N4CCCCC4)CC3)sc21	.	.	.	/	/	.	/	/
Cc1nc(SCc2cccc(Oc3ccccc3)c2)n[nH]1	/	/	/	/	.	/	/	/
CCN(C(=O)c1cnc(N2CCN(c3ncccn3)CC2)c2ccccc12)c1cccc(Cl)c1	.	3.32	.	.	/	.	.	?
CC(C(=O)OCc1nnc(-c2ccccc2)o1)N1C(=O)c2ccccc2C1=O (stereo unspecified)	.	-2.2	.	/	/	.	.	.
COc1ccc2c(c1OC)C(=O)N1c3ccccc3C(=O)N(c3ccccc3)C21 (stereo unspecified)	.	13	.	/	/	.	?	.
COc1ccc(C(c2nnnn2C2CCCC2)N2CCc3ccccc3C2)cc1OC (stereo unspecified)	.	.	.	.	/	.	/	/
Nc1c(N2CCCC2)cc(Cl)c2nonc12	.	4.2	.	.	.	.	.	.
CC(C)(C)CC(=O)NC(=S)N1CCCCCC1	/	/	/	/	.	/	/	/
Cn1nc(CC(=O)Nc2ccc3c(c2)OCCO3)c2ccccc2c1=O	.	4.5	.	.	/	.	.	.
Nc1nnc(SCc2cccc(C(F)(F)F)c2)s1	.	1.6	.	.	.	.	.	?
CN1/C(=N\O)c2cccc3cccc1c23	.	6.9	.	.	.	.	.	.
COC(=O)CSc1nnc(-c2ccncc2)n1N	.	4.49	.	.	.	.	?	.
Cc1ccc(NC(=O)Cc2nn(C)c(=O)c3ccccc23)cc1F	.	5.5	.	/	.	.	.	?
CCCCCNC(=O)C(C#N)c1nc2ccccc2nc1N1CC(C)OC(C)C1 (stereo unspecified)	.	.	.	/	/	.	/	/
SMILES	RORa activator	M1 agonist	SF-1 act	D1 mod	Htt clearance	M1 antagonist	M1 agonist conf	M4 agonist ctr
Cc1cc2n(n1)C(c1ccc(O)cc1)Nc1ccccc1-2 (stereo unspecified)	.	.	.	.	.	.	/	/
O=C(c1ccco1)N1CCN(C(=O)C(Sc2ccccc2)c2ccccc2)CC1 (stereo unspecified)	.	3.8	.	.	.	.	?	.
CCN1C(=O)C(CC(=O)Nc2ccc(Br)cc2)N(CCCc2ccccc2)C1=S (stereo unspecified)	/	/	/	/	.	/	/	/
COc1ccccc1N1C(=O)c2ccccc2NC1C(OC)OC (stereo unspecified)	/	/	/	/	.	/	/	/
CCOC(=O)c1c(C(F)(F)C(F)(F)C(F)(F)C(F)(F)F)n[nH]c1C	.	.	.	/	/	.	/	/
CCOC(=O)c1c(N)sc(C(=O)N(C)C)c1C	.	.	.	.	.	.	/	/
Cc1cc(SCC(=O)OCC(=O)N2CCN(C(=O)c3ccco3)CC2)c(C)cc1Br	.	4.1	.	.	.	.	.	.
CC(=O)Nc1ccc2nc(C3CCCCC3)[nH]c2c1	.	.	.	.	.	.	/	/
Cn1c(CSc2nc3ccccc3s2)nnc1SCC(=O)NCc1cccnc1	/	/	/	/	.	/	/	/
COc1ccc(CCNc2oc(Cc3cccc4ccccc34)nc2C#N)cc1OC	.	.	.	.	/	.	/	/
Cn1c(=O)n(Cc2ccccc2)c2ccccc21	.	.	.	.	/	.	/	/
O=C(CCC1CCCCC1)N1CCN(Cc2ccc3c(c2)OCO3)CC1	.	6.1	.	.	/	.	.	?
Cc1ccc(-n2c(C)nc3c(cnn3-c3ccc(F)cc3)c2=O)cc1C	.	3.5	.	.	.	.	.	?
CCN(CC)S(=O)(=O)c1cccc(-c2nnc(SCCOc3ccccc3C)o2)c1	.	5.6	.	/	/	.	.	?
O=C1c2ccccc2N2C(=O)c3ccccc3C2N1Cc1ccco1 (stereo unspecified)	.	5.3	.	.	?	.	.	.
O=C(NCCC1=CCCCC1)C1CCCN(c2nc3ccccc3o2)C1 (stereo unspecified)	.	6.8	.	.	/	.	?	?
COc1ccc2c(c1)[nH]c1c(=O)n(CCN3CCCC3)cnc12	.	2.19	.	.	/	.	?	.
Cn1c(=O)c(-c2ccccc2)nc2ccccc21	/	/	/	/	.	/	/	/
O=C(NCCN1CCOCC1)NC1(C(F)(F)F)Oc2ccc(Cl)cc2O1 (stereo unspecified)	.	.	.	.	/	.	/	/
O=C(c1nc(-c2ccccc2)n(-c2ccccc2)n1)N1CCN(S(=O)(=O)c2ccccc2)CC1	.	3.8	.	.	/	-3.8	.	?
COC(=O)CCC(=O)Nc1ccc(NC(=O)CCC(=O)OC)cc1	.	.	.	.	.	.	/	/
CC(C)OCCCn1c(=N)c(C(N)=S)cc2c(=O)n3ccccc3nc21	.	4	.	/	.	.	.	?
O=C(c1ccc(-c2ccccc2)cc1)N1CCN(C(=O)c2ccco2)CC1	.	.	.	.	.	.	/	/
COC(=O)CCC(=O)Nc1ccc(NC(C)=O)cc1	.	5.5	.	.	.	.	.	.
CCCCC(NC(C)=O)c1nc2ccccc2n1CCCC (stereo unspecified)	.	.	.	.	/	.	/	/
Cc1cc(=O)oc2ccc(OC(=O)c3cccc(S(=O)(=O)N4CCOCC4)c3)cc12	.	4.78	.	.	.	.	?	.
